Measured values of several laboratories.
Lines come from different studies, so protocols differ.
SLC22A12: Solute carrier family 22 member 12 (SLC22A12, Homo sapiens, UniProt Q96S37)
WDR5: WD repeat-containing protein 5 (WDR5, Homo sapiens, UniProt P61964)
OfChi-h: Chitinase (OfChi-h, Ostrinia furnacalis, UniProt Q4AE59)
F10: Coagulation factor X (F10, Homo sapiens, UniProt P00742)

Compound | target | assay | conditions | endpoint | result
O=C(NO)c1cncc(OS(=O)(=O)Oc2ccc(-n3ccnc3)cc2)c1 | Histone deacetylase 7 (HDAC7, Homo sapiens, UniProt Q8WUI4) | enzyme activity, inhibitor, fluorescence |  | IC50 | 5.07 µM
Cn1c(=O)c2c(ncn2C)n(C)c1=O | SLC22A12 | transporter uptake, inhibitor, radiometric | oocytes | IC50 | > 5000 µM
C[C@@H]1CN(c2ccc(-c3cc(C(=O)NCCOCCOCCOCCOCCNC(=O)Cn4cc(-c5[nH]cc(C(=O)N[C@@H](CC(N)=O)c6ccc(F)c(Cl)c6)c5-c5ccc(Cl)cc5F)cn4)ccc3F)cc2NC(=O)c2c[nH]c(=O)cc2C(F)(F)F)C[C@H](C)N1C | WDR5 | binding, SPR |  | Kd | 0.0375 µM
CCCCc1ccc(CNc2nc(N(C)C)nc(N(C)C)c2/N=N/c2ccc(Cl)cc2)cc1 | OfChi-h | enzyme activity, inhibitor, fluorescence |  | Ki | 0.0194 µM
CC(=O)N[C@H]1Cc2ccc(cc2)OC/C=C/C[C@@H](C(=O)N[C@@H](CCCNC(=N)N)C(=O)c2nc3ccccc3s2)NC(=O)[C@H](CC(C)C)NC1=O | F10 | enzyme activity, inhibitor, absorbance | with preincubation | IC50 | 0.122 µM
C[C@@H]1CN(c2ccc(-c3cc(C(=O)NCCOCCOCCOCCOCCOCCOCCNC(=O)/C=C/c4[nH]cc(C(=O)N[C@@H](CC(N)=O)c5ccc(F)c(Cl)c5)c4-c4ccc(Cl)cc4F)ccc3F)cc2NC(=O)c2ccc(F)cc2C(F)(F)F)C[C@H](C)N1C | WDR5 | binding, SPR |  | Kd | 0.0808 µM
CCNC(=O)N1CCN(c2nc(NC3CCN(C(=O)[C@@H](CCc4ccc(OC)cc4)NC(=O)[C@@H]4CCCCN4C(=O)C(=O)C(C)(C)CC)CC3)nc(N(Cc3cnn(C)c3)C3CC3)n2)CC1 | Bromodomain-containing protein 9 (BRD9, Homo sapiens, UniProt Q9H8M2) | binding, SPR |  | Kd | > 10 µM
CC(=O)N[C@H]1Cc2ccc(cc2)OC/C=C\CNC(=O)C[C@@H](C(=O)N[C@@H](CCCNC(=N)N)C(=O)c2nc3ccccc3s2)NC(=O)[C@H](CC(C)C)NC1=O | F10 | enzyme activity, inhibitor, absorbance | with preincubation | IC50 | 3.18 µM
Nc1ncnc2c1ncn2[C@@H]1O[C@H](CO)[C@@H](O)[C@H]1O | SLC22A12 | transporter uptake, inhibitor, radiometric | oocytes | IC50 | > 10000 µM
CN(C)c1nc(NCc2cccc(C(F)(F)F)c2)c(/N=N/c2ccc(Cl)cc2)c(N(C)C)n1 | OfChi-h | enzyme activity, inhibitor, fluorescence |  | IC50 | 0.3 µM
C=CS(=O)(=O)c1ccc(Nc2nc(OCC3CCCCC3)c3nc[nH]c3n2)cc1 | Gasdermin-D (GSDMD, Homo sapiens, UniProt P57764) | binding, MST |  | Kd | 36.1 µM
